Converted amounts (≈) assume the structure as drawn. “Also recorded” adds a separate entry of the source. Blank lines part the entries; values can stand above or below the compound they belong to.
Experiments:
[1] = system: P. aeruginosa PA14; experiment: Antibiotic susceptibility; assay type: cell-based, Pseudomonas aeruginosa
In short: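 PA14 from LB agar (37 °C overnight) dispersed in MHB II to OD600 0.08–0.13, diluted 1:100 (final 5 × 10⁵ cfu/mL). Serial dilutions in PBS/20% DMSO (1 mM–1.9 μM before dilution) diluted ~1:20 into matrix at −3 h (sealed, 37 °C) or −10 min (room temperature).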

[2] = Cleavage/stability in P. aeruginosa PA14 culture filtrate without plasma; assay type: in vitro ADME, Pseudomonas aeruginosa; conditions: up to 24 h
[3] = assay type: in vitro ADME; conditions: human blood plasma + PA14 culture supernatant, 37 °C, up to 3 h
In short: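 PA14 grown overnight in LB at 37 °C, 180 rpm. Culture centrifuged and supernatant 0.22 μm-filtered, then mixed 1:9 with pooled LiHep human plasma. Test compound (1 mM stock, PBS pH 7.4/20% DMSO) diluted 1:20 into matrix on ice and incubated at 37 °C, 500 rpm. Samples taken at 0, 30, 60, 120 and 180 min, quenched with ice-cold MeCN containing diphenhydramine internal standard, centrifuged, then analysed by HPLC-MS.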

[4] = assay type: in vitro ADME; conditions: human blood plasma spiked with fresh growth medium, within 3 h
[5] = Microsomal stability assay, mouse; assay type: in vitro ADME; conditions: mouse liver microsomes
In short: (§1)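 Mouse or human liver microsomes thawed slowly on ice, then combined with test compound (from a 100 μM solution; final level not given) and 100 mM phosphate buffer. Pre-incubated 5 min at 37 °C in a water bath. Intrinsic clearance reported as μL/min/mg protein.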

[6] = Microsomal stability assay, human; assay type: in vitro ADME; conditions: human liver microsomes
In short: as §1

[7] = system: A549 cells; experiment: Cell accumulation assay; assay type: cell-based, human; conditions: for compound 2 found in cells after lysis (intracellular cleavage of prodrug): A549 cells treated with prodrug
[8] = system: A549 cells; conditions: cytotoxicity versus antimicrobial activity
[9] = Matrix 3: 10% P. aeruginosa culture supernatant in PBS, pre-incubation < 10 min

- MIC ([1]; Pseudomonas aeruginosa, PA14, Matrix 1: PBS, pre-incubation 3 h): 0.125 to 0.25 µM (≈ 0.0414 to 0.0828 µg/mL)
Compound: O=C(O)c1cn(C2CC2)c2cc(N3CCNCC3)c(F)cc2c1=O [Compound 1, Ciprofloxacin, reference compound]

Compound: Leu-Ala-Ciprofloxacin Conjugate [Compound 19]
- release of antibiotic cargo from dipeptide conjugate [2]: only slowly released their antibiotic cargo

Compound: CC(C)C[C@H](NC(=O)CNC(=O)[C@H](C)NC(=O)c1ccc(S(=O)(=O)NC[C@H]2O[C@@H](C)[C@@H](O)[C@@H](O)[C@@H]2O)cc1)C(=O)N[C@@H](C)C(=O)N[C@H]1CCN(c2cc3c(cc2F)c(=O)c(C(=O)O)cn3C2CC2)C1 [Compound 37, LecB-Targeted Aminopyrrolidine-FQ-Prodrug]
- release of native antibiotic cargo [3]: efficiently released
- release of antibiotic cargo (stability control) [4]: no significant release of the antibiotic cargo was observed
- half-life at 1 h, 100 µM [5]: 3.6 h
- microsomal CLint at 1 h, 1 µM [5]: 6.4 µL/min/mg
- half-life at 1 h, 100 µM [6]: 2.97 h
- microsomal CLint at 1 h, 100 µM [6]: 7.8 µL/min/mg
- fold decreased ability to permeate into human cells versus 2 ([7]; A549 cells): up to 100 fold
- compound 2 found in cells after lysis (intracellular cleavage of prodrug) [7]: not detected

Compound: CC(C)C[C@H](NC(=O)CNC(=O)[C@H](C)NC(=O)c1ccc(S[C@@H]2O[C@H](CO)[C@H](O)[C@H](O)[C@H]2O)cc1)C(=O)N[C@@H](C)C(=O)N[C@H]1CCN(c2cc3c(cc2F)c(=O)c(C(=O)O)cn3C2CC2)C1 [Compound 36, LecA-Targeted Aminopyrrolidine-fluoroquinolone Prodrug]
- MIC ([1]; Matrix 3: 10% P. aeruginosa culture supernatant in PBS, pre-incubation 3 h): 0.195 to 3.13 µM
- MIC [1, 9]: 0.78 to 3.13 µM
- release of native antibiotic cargo [3]: efficiently released
- release of antibiotic cargo (stability control) [4]: no significant release of the antibiotic cargo was observed
- half-life at 1 h, 100 µM [5]: 1.67 h
- microsomal CLint at 1 h, 100 µM [5]: 14 µL/min/mg
- half-life at 1 h, 100 µM [6]: 1.55 h
- microsomal CLint at 1 h, 1 µM [6]: 15 µL/min/mg
- fold decreased ability to permeate into human cells versus 2 ([7]; A549 cells): up to 100 fold
- compound 2 found in cells after lysis (intracellular cleavage of prodrug) [7]: not detected
- intracellular concentration ([7]; A549 cells, 10 μg/mL, after 15, 30, and 60 min): 55 to 130 ng/mL
- selectivity index [8]: greater than 20

Compound: CC(C)C[C@H](NC(=O)CNC(=O)[C@H](C)NC(=O)c1ccc(S(=O)(=O)NC[C@H]2O[C@@H](C)[C@@H](O)[C@@H](O)[C@@H]2O)cc1)C(=O)N[C@@H](C)C(=O)N1CCN(c2cc3c(cc2F)c(=O)c(C(=O)O)cn3C2CC2)CC1 [Compound 25, LecB-Targeted Ciprofloxacin-Prodrug]
- release of native antibiotic cargo [3]: not fully metabolized to release their native antibiotic cargo; also recorded: not completely processed to release free ciprofloxacin
- release of antibiotic cargo (stability control) [4]: no significant release of the antibiotic cargo was observed

Compound: CC(C)C[C@H](N)C(=O)N[C@@H](C)C(=O)N[C@H]1CCN(c2cc3c(cc2F)c(=O)c(C(=O)O)cn3C2CC2)C1 [Compound 35, 7-((S)-3-((S)-2-((S)-2-Amino-4-methylpentanamido)propanamido)pyrrolidin-1-yl)-1-cyclopropyl-6-fluoro-4-oxo-1,4-dihydroquinoline-3-carboxylic Acid]
- release of antibiotic cargo from dipeptide conjugate [2]: only slowly released their antibiotic cargo

Compound: CC(C)C[C@H](NC(=O)CNC(=O)[C@H](C)NC(=O)c1ccc(S(=O)(=O)NC[C@H]2O[C@@H](C)[C@@H](O)[C@@H](O)[C@@H]2O)cc1)C(=O)N[C@@H](C)C(=O)NC[C@@H]1CCN(c2cc3c(cc2F)c(=O)c(C(=O)O)cn3C2CC2)C1 [Compound 49, LecB-Targeted Aminomethylpyrrolidine-FQ-Prodrug]
- MIC [1, 9]: 3.13 to 6.25 µM
- release of native antibiotic cargo [3]: efficiently released
- release of antibiotic cargo (stability control) [4]: no significant release of the antibiotic cargo was observed

Compound: CC(C)C[C@H](NC(=O)CNC(=O)[C@H](C)NC(=O)c1ccc(S[C@@H]2O[C@H](CO)[C@H](O)[C@H](O)[C@H]2O)cc1)C(=O)N[C@@H](C)C(=O)N1CCN(c2cc3c(cc2F)c(=O)c(C(=O)O)cn3C2CC2)CC1 [Compound 24, LecA-targeted ciprofloxacin-prodrug]
- release of native antibiotic cargo [3]: not fully metabolized to release their native antibiotic cargo; also recorded: not completely processed to release free ciprofloxacin
- release of antibiotic cargo (stability control) [4]: no significant release of the antibiotic cargo was observed

Compound: CC(C)C[C@H](NC(=O)CNC(=O)[C@H](C)NC(=O)c1ccc(S[C@@H]2O[C@H](CO)[C@H](O)[C@H](O)[C@H]2O)cc1)C(=O)N[C@@H](C)C(=O)NC[C@@H]1CCN(c2cc3c(cc2F)c(=O)c(C(=O)O)cn3C2CC2)C1 [Compound 48, LecA-Targeted Aminomethylpyrrolidine-FQ-Prodrug]
- release of native antibiotic cargo [3]: efficiently released
- release of antibiotic cargo (stability control) [4]: no significant release of the antibiotic cargo was observed

From publication PMC9619409 (Journal of Medicinal Chemistry, 2022)
